# In PMC2914325 (Nanomedicine (London, England), 2010):
# Tests used:
# [1] = Absorption and fluorescence spectroscopy, quantum yield, TCSPC lifetime, TRES; assay type: physicochemical; conditions: for λem: 720 nm excitation; for τ (fluorescence lifetime): TCSPC, 773 nm excitation, 820 nm detection; for Φ (quantum yield): relative to ICG in DMSO
# [2] = Aggregation / stability of probes in solvents; assay type: physicochemical
# [3] = system: intradermal 4T1luc tumors in mouse ears; experiment: High resolution noninvasive NIR imaging of intradermal ear tumors; assay type: in vivo, mouse (female balb/c); conditions: post-injection
# Outline: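 4T1luc cells (1×10^4) were implanted intradermally in each ear; n=3. From day 3, isoflurane-anaesthetised mice had glycerin-coated ears imaged at 800 nm (0.02 mm/pixel). Nanoparticles (0.10 mL, 4×10^13 particles/mL) or small-molecule probe (0.02 mL, 20 μM, 20% DMSO/water) were given i.v. by tail vein. Imaging was pre-, immediately post-, 4 h and 24 h post-injection, repeated days 8 and 15. Background-subtracted tumour ROI intensity was normalised to injected dose from vessel ROIs.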
# [4] = system: subcutaneous 4T1luc tumors; experiment: Whole-body planar fluorescence reflectance imaging; assay type: in vivo, mouse (male NCR nude); conditions: 24 hours post-injection, i.v., subcutaneous 4T1luc tumor
# Outline: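 Tumours were 2×10^5 4T1luc cells s.c. in the right shoulder; n=3. Mice received i.v. 100 μl small-molecule probe (20 μM, 20% DMSO/water) or 150 μL nanoparticles. Planar NIR reflectance images (755±35 nm excitation, 830 nm emission, 60 s) were taken at 1, 4 and 24 h, with white-light/X-ray reference. Organs were then imaged ex vivo. ROI mean intensities were compared by Student's t-test (α = 0.05).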
# [5] = 20% DMSO/water, room temperature
"ε × 10^-3 ([1]; DMSO, room temperature)","λabs ([1]; DMSO, room temperature)","λem ([1]; DMSO, room temperature)",τ (fluorescence lifetime) ([1]; DMSO),Φ (quantum yield) ([1]; DMSO),aggregation ([2]; aqueous solutions),Compound,"λabs [1, 5]","λem [1, 5]",τ (fluorescence lifetime) ([1]; 20% DMSO/water),Φ (quantum yield) ([1]; 20% DMSO/water),stability in solvent ([2]; 20% DMSO/water),time of peak tumor-to-normal contrast [3],In vivo tumor contrast [4]
224 M^-1 cm^-1,790 nm,817 nm,0.97 ns,0.12,form non-emissive aggregates,CC1(C)C(/C=C/C=C/C=C/C=C2/N(CCC(=O)O)c3ccc4ccccc4c3C2(C)C)=[N+](CCC(=O)[O-])c2ccc3ccccc3c21 [cypate],,,,,,,
,,,,,,cypate-cRGDfK,790 nm,804 nm,0.24 ns,0.036,stable,4 h,1.32 +/- 0.13
